# Active and inactive are the calls of the source. The rule behind the calls is not given here.
# How the values were obtained:
# [1] = Cytotoxicity against human SNB19 cells by SRB assay; type: functional; conditions: SNB-19
# Outline: (§1)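 NCI 60 human tumor cell line panel, sulforhodamine B (SRB) protein-stain read-out. Compounds were first screened at a single dose of 10^-5 M, and selected compounds were then tested in a five-dose format. GI50 is the drug concentration giving a 50% reduction in net protein increase relative to control cells.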
# MV4-11 [2] = assay: Anti-leukemia activity against human MV4-11 cells after 48 hrs by Annexin-V staining; type: functional; conditions: MV4-11, 48 h, read-out: LD50 (the source's name)
# Outline: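 MV4-11 AML cells exposed to increasing compound concentrations for 24 and 48 h. Viability measured by Annexin V/7-AAD staining and expressed as percent Annexin V-/7-AAD- cells relative to control. N = 5, error bars SD. LD50 values derived from these curves.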
# MDA-MB-468 = assay: Cytotoxicity against human MDA-MB-468 cells by SRB assay; type: functional; outline: as §1
# SR = assay: Cytotoxicity against human SR cells by SRB assay; type: functional; outline: as §1
# CAKI-1 = assay: Cytotoxicity against human CAKI-1 cells by SRB assay; type: functional; outline: as §1
# NCI/ADR-RES = assay: Cytotoxicity against human NCI/ADR-RES cells by SRB assay; type: functional; outline: as §1
# [3] = Cytotoxicity against human OVCAR3 cells by SRB assay; type: functional; conditions: OVCAR-3; outline: as §1
# KM12 = assay: Cytotoxicity against human KM12 cells by SRB assay; type: functional; outline: as §1
# A498 = assay: Cytotoxicity against human A498 cells by SRB assay; type: functional; outline: as §1
# [4] = Cytotoxicity against human SF539 cells by SRB assay; type: functional; conditions: SF-539; outline: as §1
# [5] = Cytotoxicity against human RPMI8226 cells by SRB assay; type: functional; conditions: RPMI-8226; outline: as §1
# [6] = Cytotoxicity against human MOLT4 cells by SRB assay; type: functional; conditions: MOLT-4; outline: as §1
# NCI-H23 = assay: Cytotoxicity against human NCI-H23 cells by SRB assay; type: functional; outline: as §1
# U-251 = assay: Cytotoxicity against human U251 cells by SRB assay; type: functional; outline: as §1
# MV4-11 [7] = assay: Inhibition of alpha-tubulin polymerization in human MV4-11 cells at 25 to 100 nM after 2 hrs by Western blotting; type: cell-based
# Outline: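 MV4-11 cells treated for 2 hours at 25, 50 and 100 nM. Microtubule polymerization then assessed by immunoblot.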
# [8] = Cytotoxicity against human SF268 cells by SRB assay; type: functional; conditions: SF-268; outline: as §1
# SK-MEL-2 = assay: Cytotoxicity against human SK-MEL-2 cells by SRB assay; type: functional; outline: as §1
# [9] = Cytotoxicity against human HCT15 cells by SRB assay; type: functional; conditions: HCT-15; outline: as §1
# ACHN = assay: Cytotoxicity against human ACHN cells by SRB assay; type: functional; outline: as §1
# [10] = Cytotoxicity against human UO31 cells by SRB assay; type: functional; conditions: UO-31; outline: as §1
# SK-MEL-28 = assay: Cytotoxicity against human SK-MEL-28 cells by SRB assay; type: functional; outline: as §1
# [11] = Cytotoxicity against human Hs578T cells by SRB assay; type: functional; conditions: Hs-578T; outline: as §1
# MCF7 = assay: Cytotoxicity against human MCF7 cells by SRB assay; type: functional; outline: as §1
# MDA-MB-435 = assay: Cytotoxicity against human MDA-MB-435 cells by SRB assay; type: functional; outline: as §1
# M14 = assay: Cytotoxicity against human M14 cells by SRB assay; type: functional; outline: as §1
# [12] = Cytotoxicity against human SNB75 cells by SRB assay; type: functional; conditions: SNB-75; outline: as §1
# A549 = assay: Cytotoxicity against human A549 cells by SRB assay; type: functional; outline: as §1
# [13] = Cytotoxicity against human OVCAR4 cells by SRB assay; type: functional; conditions: OVCAR-4; outline: as §1
# [14] = Cytotoxicity against human LOXIMVI cells by SRB assay; type: functional; conditions: LOX IMVI
# Outline: (§2)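 NCI 60-cell-line panel using sulforhodamine B protein stain. Initial single-dose screen at 10^-5 M, then five-dose testing. GI50 is the drug concentration giving a 50% reduction in net protein increase relative to control cells.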
# [15] = Cytotoxicity against human HOP92 cells by SRB assay; type: functional; conditions: HOP-92; outline: as §1
# [16] = Cytotoxicity against human IGROV1 cells by SRB assay; type: functional; conditions: IGROV-1; outline: as §2
# 786-0 = assay: Cytotoxicity against human 786-0 cells by SRB assay; type: functional; outline: as §1
# SK-MEL-5 = assay: Cytotoxicity against human SK-MEL-5 cells by SRB assay; type: functional; outline: as §1
# [17] = Cytotoxicity against human COLO205 cells by SRB assay; type: functional; conditions: COLO 205; outline: as §1
# CCRF-CEM = assay: Cytotoxicity against human CCRF-CEM cells by SRB assay; type: functional; outline: as §1
# [18] = Cytotoxicity against human HCT116 cells by SRB assay; type: functional; conditions: HCT-116; outline: as §1
# NCI-H522 = assay: Cytotoxicity against human NCI-H522 cells by SRB assay; type: functional; outline: as §1
# MDA-MB-231 = assay: Cytotoxicity against human MDA-MB-231 cells by SRB assay; type: functional; outline: as §1
# [19] = Cytotoxicity against human SKOV3 cells by SRB assay; type: functional; conditions: SK-OV-3; outline: as §1
# [20] = Cytotoxicity against human HCC2998 cells by SRB assay; type: functional; conditions: HCC 2998; outline: as §1
# K562 = assay: Cytotoxicity against human K562 cells by SRB assay; type: functional; outline: as §1
# [21] = Cytotoxicity against human SF295 cells by SRB assay; type: functional; conditions: SF-295; outline: as §1
# [22] = Cytotoxicity against human UACC62 cells by SRB assay; type: functional; conditions: UACC-62; outline: as §1
# HT-29 = assay: Cytotoxicity against human HT-29 cells by SRB assay; type: functional; outline: as §1
# [23] = Cytotoxicity against human SW620 cells by SRB assay; type: functional; conditions: SW-620; outline: as §1
# [24] = Cytotoxicity against human HL-60(TB) cells by SRB assay; type: functional; outline: as §2
compound,measurement,setting,value
COc1ccc(/C=C(/C#N)c2cc(OC)c(OC)c(OC)c2)cc1O,GI50,[1],< 0.01 µM
same,CC50,MV4-11 [2],0.0025 µM
same,GI50,MDA-MB-468,< 0.01 µM
same,GI50,SR,< 0.01 µM
same,GI50,CAKI-1,< 0.01 µM
same,GI50,NCI/ADR-RES,< 0.01 µM
same,GI50,[3],< 0.01 µM
same,GI50,KM12,< 0.01 µM
same,GI50,A498,< 0.01 µM
same,GI50,[4],< 0.01 µM
same,GI50,[5],< 0.01 µM
same,GI50,[6],< 0.01 µM
same,GI50,NCI-H23,< 0.01 µM
same,GI50,U-251,< 0.01 µM
same,inhibition,MV4-11 [7],Active
same,GI50,[8],< 0.01 µM
same,GI50,SK-MEL-2,< 0.01 µM
same,GI50,[9],< 0.01 µM
same,GI50,ACHN,< 0.01 µM
same,GI50,[10],< 0.01 µM
same,GI50,SK-MEL-28,< 0.01 µM
same,GI50,[11],< 0.01 µM
same,GI50,MCF7,< 0.01 µM
same,GI50,MDA-MB-435,< 0.01 µM
same,GI50,M14,< 0.01 µM
same,GI50,[12],< 0.01 µM
same,GI50,A549,< 0.01 µM
same,GI50,[13],< 0.01 µM
same,GI50,[14],< 0.01 µM
same,GI50,[15],< 0.01 µM
same,GI50,[16],< 0.01 µM
same,GI50,786-0,0.02 µM
same,GI50,SK-MEL-5,< 0.01 µM
same,GI50,[17],0.3 µM
same,GI50,CCRF-CEM,< 0.01 µM
same,GI50,[18],< 0.01 µM
same,GI50,NCI-H522,< 0.01 µM
same,GI50,MDA-MB-231,< 0.01 µM
same,GI50,[19],< 0.01 µM
same,GI50,[20],< 0.01 µM
same,GI50,K562,< 0.01 µM
same,GI50,[21],0.01 µM
same,GI50,[22],< 0.01 µM
same,GI50,HT-29,0.32 µM
same,GI50,[23],< 0.01 µM
same,GI50,[24],< 0.01 µM
